Measurements reported in ChEMBL document CHEMBL1155027, “Synthesis and proteasome inhibition of glycyrrhetinic acid derivatives” (Bioorg Med Chem, 2008).
The source made the active and inactive calls. The calls are words filed in the database; no cut-off is given here. Residues, ends and D or L forms follow the SMILES beside them.

Legend:
[1] = Inhibition of chymotrypsin-like activity of human 20S proteasome
[2] = Inhibition of trypsin-like activity of human 20S proteasome
In short: (§1)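 Purified human 20S proteasome assayed with the activator PA28 (16 µg/ml) and fluorogenic substrates: Suc-Leu-Leu-Val-Tyr-AMC for chymotrypsin-like, Bz-VGR-AMC for trypsin-like, and (Z)-LLE-bNA for caspase-like activity. Fluorescence was read at 360/460 nm across a range of inhibitor concentrations. IC50 is the concentration that halves reaction velocity (ΔRFU/min), taken from a plot of velocity against log concentration.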

[3] = Inhibition of caspase-like activity of human 20S proteasome; in short: as §1
[4] = tested on: MT4; assay: Inhibition of TNF-alpha-induced 20S proteasome degradation of IkappaBalpha in human MT4 cells at 1.6 uM after 3 hrs by Western blot analysis; type: cell-based
In short: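 MT4 cells pretreated with inhibitor 3 h, then TNFα 10 ng/ml for 30 min; cytosolic proteins resolved on 12% SDS-PAGE, transferred to nitrocellulose and Western blotted for IκBα, with β-actin as loading reference.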

[5] = tested on: MT4; assay: Inhibition of chymotrypsin-like activity of 20S proteasome in human MT4 cells at 0.25 uM after 3 hrs; type: cell-based

Row | Compound | IC50 [1] | other results
1 | CC1(C)[C@@H](O)CC[C@]2(C)[C@H]3C(=O)C=C4[C@@H]5C[C@@](C)(C(=O)O)CC[C@]5(C)CC[C@@]4(C)[C@]3(C)CC[C@@H]12 [ENOXOLONE] | 22.3 µM | IC50 [2]: > 40 µM; IC50 [3]: > 40 µM
2 | CC(C)CC(NC(=O)[C@@]1(C)CC[C@]2(C)CC[C@]3(C)C(=CC(=O)[C@@H]4[C@@]5(C)CC[C@H](O)C(C)(C)[C@@H]5CC[C@]43C)[C@@H]2C1)C(=O)O (stereo partly specified) | > 40 µM | –
3 | CC(=O)O[C@H]1CC[C@]2(C)[C@H]3C(=O)C=C4[C@@H]5C[C@@](C)(C(=O)O)CC[C@]5(C)CC[C@@]4(C)[C@]3(C)CC[C@H]2C1(C)C [ACETOXOLONE] | > 40 µM | –
4 | CC1(C)[C@@H](OC(=O)Cc2ccc(CC(=O)O)cc2)CC[C@]2(C)[C@H]3C(=O)C=C4[C@@H]5C[C@@](C)(C(=O)O)CC[C@]5(C)CC[C@@]4(C)[C@]3(C)CC[C@@H]12 | 1.78 µM | –
5 | CC(C)CC(NC(=O)[C@@]1(C)CC[C@]2(C)CC[C@]3(C)C(=CC(=O)[C@@H]4[C@@]5(C)CC[C@H](OC(=O)CC(C)(C)C(=O)O)C(C)(C)[C@@H]5CC[C@]43C)[C@@H]2C1)C(=O)O (stereo partly specified) | 3.09 µM | –
6 | COC(=O)C(CC(C)C)NC(=O)[C@@]1(C)CC[C@]2(C)CC[C@]3(C)C(=CC(=O)[C@@H]4[C@@]5(C)CC[C@H](OC(C)=O)C(C)(C)[C@@H]5CC[C@]43C)[C@@H]2C1 (stereo partly specified) | > 40 µM | –
7 | CC1(C)[C@@H](OC(=O)COCC(=O)O)CC[C@]2(C)[C@H]3C(=O)C=C4[C@@H]5C[C@@](C)(C(=O)O)CC[C@]5(C)CC[C@@]4(C)[C@]3(C)CC[C@@H]12 | 1.93 µM | –
8 | CC(C)(CC(=O)O[C@H]1CC[C@]2(C)[C@H]3C(=O)C=C4[C@@H]5C[C@@](C)(C(=O)O)CC[C@]5(C)CC[C@@]4(C)[C@]3(C)CC[C@H]2C1(C)C)C(=O)O | 0.87 µM | –
9 | CC1(C)[C@@H](OC(=O)c2ccccc2)CC[C@]2(C)[C@H]3C(=O)C=C4[C@@H]5C[C@@](C)(C(=O)O)CC[C@]5(C)CC[C@@]4(C)[C@]3(C)CC[C@@H]12 | 2.08 µM | –
10 | CC1(C)[C@@H](OC(=O)CCCCC(=O)O)CC[C@]2(C)[C@H]3C(=O)C=C4[C@@H]5C[C@@](C)(C(=O)O)CC[C@]5(C)CC[C@@]4(C)[C@]3(C)CC[C@@H]12 | 0.29 µM | IC50 [2]: 3.32 µM; IC50 [3]: 5.02 µM
11 | CC1(C)[C@@H](OC(=O)C/C=C/CC(=O)O)CC[C@]2(C)[C@H]3C(=O)C=C4[C@@H]5C[C@@](C)(C(=O)O)CC[C@]5(C)CC[C@@]4(C)[C@]3(C)CC[C@@H]12 | 0.35 µM | IC50 [2]: 19.3 µM; IC50 [3]: 26.5 µM
12 | CC1(C)[C@@H](OC(=O)c2cccc(C(=O)O)c2)CC[C@]2(C)[C@H]3C(=O)C=C4[C@@H]5C[C@@](C)(C(=O)O)CC[C@]5(C)CC[C@@]4(C)[C@]3(C)CC[C@@H]12 | 0.22 µM | IC50 [2]: 2.91 µM; Activity [4]: Active; inhibition [5]: 50%; IC50 [3]: 3.56 µM
13 | CC(C)(CC(=O)O)CC(=O)O[C@H]1CC[C@]2(C)[C@H]3C(=O)C=C4[C@@H]5C[C@@](C)(C(=O)O)CC[C@]5(C)CC[C@@]4(C)[C@]3(C)CC[C@H]2C1(C)C | 6.86 µM | –
14 | CC1(C)[C@@H](OC(=O)CCC(=O)O)CC[C@]2(C)[C@H]3C(=O)C=C4[C@@H]5C[C@@](C)(C(=O)O)CC[C@]5(C)CC[C@@]4(C)[C@]3(C)CC[C@@H]12 [CARBENOXOLONE] | 2.63 µM | –
15 | CC(=O)N[C@@H](CSC(=O)C1([C@@H](O)C(C)C)NC(=O)[C@H](C)[C@@H]1O)C(=O)O (single isomer, unassigned) [LACTACYSTIN] | – | IC50 [2]: > 30 µM; IC50 [3]: > 30 µM
16 | CC(C(=O)O)C(C)C(=O)O[C@H]1CC[C@]2(C)[C@H]3C(=O)C=C4[C@@H]5C[C@@](C)(C(=O)O)CC[C@]5(C)CC[C@@]4(C)[C@]3(C)CC[C@H]2C1(C)C (stereo partly specified) | 8.7 µM | –
17 | CCC(=O)O[C@H]1CC[C@]2(C)[C@H]3C(=O)C=C4[C@@H]5C[C@@](C)(C(=O)O)CC[C@]5(C)CC[C@@]4(C)[C@]3(C)CC[C@H]2C1(C)C | > 40 µM | –
18 | CC1(C)[C@@H](OC(=O)CCCC(=O)O)CC[C@]2(C)[C@H]3C(=O)C=C4[C@@H]5C[C@@](C)(C(=O)O)CC[C@]5(C)CC[C@@]4(C)[C@]3(C)CC[C@@H]12 | 1.39 µM | –
19 | CC1(C)[C@@H](OC(=O)c2ccc(C(=O)O)cc2)CC[C@]2(C)[C@H]3C(=O)C=C4[C@@H]5C[C@@](C)(C(=O)O)CC[C@]5(C)CC[C@@]4(C)[C@]3(C)CC[C@@H]12 | 0.31 µM | –
20 | CC1(C)[C@@H](OC(=O)Cc2cccc(CC(=O)O)c2)CC[C@]2(C)[C@H]3C(=O)C=C4[C@@H]5C[C@@](C)(C(=O)O)CC[C@]5(C)CC[C@@]4(C)[C@]3(C)CC[C@@H]12 | 1.05 µM | –
21 | CSCC[C@@H](C=O)NC(=O)[C@H](CC(C)C)NC(=O)[C@H](CC(C)C)NC(C)=O (Ac-Leu-Leu-Met-aldehyde) | 5.25 µM | IC50 [2]: > 25 µM; IC50 [3]: 22.5 µM
22 | CC(=O)Cc1ccc(OCC(=O)O[C@H]2CC[C@]3(C)[C@H]4C(=O)C=C5[C@@H]6C[C@@](C)(C(=O)O)CC[C@]6(C)CC[C@@]5(C)[C@]4(C)CC[C@H]3C2(C)C)cc1 | 2.27 µM | –
23 | CC(C)C(=O)O[C@H]1CC[C@]2(C)[C@H]3C(=O)C=C4[C@@H]5C[C@@](C)(C(=O)O)CC[C@]5(C)CC[C@@]4(C)[C@]3(C)CC[C@H]2C1(C)C | 1.92 µM | –
